Reference: ChEMBL document CHEMBL1156629, “Synthesis and discovery of high affinity folate receptor-specific glycinamide ribonucleotide formyltransferase inhibitors with antitumor activity” (J Med Chem, 2008)
Calls of active or inactive are those of the source. The calls are words filed in the database; no cut-off is given here.

Columns and labels:
[1] = Antiproliferative activity against human FRbeta expressing Chinese hamster D4 cells in presence of folic acid; details: Cricetulus griseus
[2] = biological target: Folate receptor alpha (Homo sapiens) (UniProt P15328); test: Displacement of [3H]folic acid from human FRalpha in Chinese hamster RT16 cells; type: cell-based
Procedure, shortened: (§1)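 Cells were acid-stripped (pH 3.5 acetate buffer) and washed in ice-cold HEPES-buffered saline, pH 7.4. They were then incubated 15 min at 0°C with 50 nM [3H]folic acid (0.5 Ci/mmol) and a range of unlabeled ligand concentrations. Bound label was normalized to Lowry protein. […] Mean of 3 experiments.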

[3] = biological target: T1, Reduced folate transporter (Homo sapiens) (UniProt P41440); test: Inhibition of human RFC-mediated [3H]MTX transport expressed in Chinese hamster PC43-10 cells; type: cell-based; set-up: concentration or dose not given beside the values; details: concentration not given here
T1 sequence (whole entry): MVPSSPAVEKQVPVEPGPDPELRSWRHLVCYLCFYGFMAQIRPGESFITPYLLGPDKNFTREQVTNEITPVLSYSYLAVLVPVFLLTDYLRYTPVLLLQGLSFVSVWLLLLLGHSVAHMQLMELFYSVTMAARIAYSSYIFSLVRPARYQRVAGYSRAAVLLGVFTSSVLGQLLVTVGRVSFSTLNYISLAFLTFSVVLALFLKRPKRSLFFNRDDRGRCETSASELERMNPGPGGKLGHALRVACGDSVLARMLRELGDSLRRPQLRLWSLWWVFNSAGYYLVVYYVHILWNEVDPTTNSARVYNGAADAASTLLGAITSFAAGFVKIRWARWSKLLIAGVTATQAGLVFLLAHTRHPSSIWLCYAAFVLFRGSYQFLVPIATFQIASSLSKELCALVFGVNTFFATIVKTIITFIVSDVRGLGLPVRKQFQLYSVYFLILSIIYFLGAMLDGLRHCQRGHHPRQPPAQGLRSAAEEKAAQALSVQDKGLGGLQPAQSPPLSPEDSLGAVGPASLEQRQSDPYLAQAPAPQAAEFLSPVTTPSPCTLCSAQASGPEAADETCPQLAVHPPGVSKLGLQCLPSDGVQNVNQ

R2 = test: Antiproliferative activity against human RFC expressing Chinese hamster R2 cells
[4] = biological target: Folate receptor beta (Homo sapiens) (UniProt P14207); test: Displacement of [3H]folic acid from human FRbeta in Chinese hamster D4 cells; type: cell-based; procedure, shortened: as §1
KB [5] = test: Antiproliferative activity against human RFC and FRalpha expressing human KB cells in presence of folic acid
[6] = Antiproliferative activity against human FRalpha expressing Chinese hamster RT16 cells in presence of folic acid; details: Cricetulus griseus
[7] = Antiproliferative activity against human RFC expressing Chinese hamster PC43-10 cells; details: Cricetulus griseus
IGROV-1 [8] = test: Antiproliferative activity against human RFC and FRalpha expressing human IGROV1 cells in presence of folic acid
[9] = biological target: T2, Trifunctional purine biosynthetic protein adenosine-3 (Mus musculus, UniProt Q64737); test: Inhibition of mouse recombinant GARFTase
T2 sequence (Q64737 whole entry): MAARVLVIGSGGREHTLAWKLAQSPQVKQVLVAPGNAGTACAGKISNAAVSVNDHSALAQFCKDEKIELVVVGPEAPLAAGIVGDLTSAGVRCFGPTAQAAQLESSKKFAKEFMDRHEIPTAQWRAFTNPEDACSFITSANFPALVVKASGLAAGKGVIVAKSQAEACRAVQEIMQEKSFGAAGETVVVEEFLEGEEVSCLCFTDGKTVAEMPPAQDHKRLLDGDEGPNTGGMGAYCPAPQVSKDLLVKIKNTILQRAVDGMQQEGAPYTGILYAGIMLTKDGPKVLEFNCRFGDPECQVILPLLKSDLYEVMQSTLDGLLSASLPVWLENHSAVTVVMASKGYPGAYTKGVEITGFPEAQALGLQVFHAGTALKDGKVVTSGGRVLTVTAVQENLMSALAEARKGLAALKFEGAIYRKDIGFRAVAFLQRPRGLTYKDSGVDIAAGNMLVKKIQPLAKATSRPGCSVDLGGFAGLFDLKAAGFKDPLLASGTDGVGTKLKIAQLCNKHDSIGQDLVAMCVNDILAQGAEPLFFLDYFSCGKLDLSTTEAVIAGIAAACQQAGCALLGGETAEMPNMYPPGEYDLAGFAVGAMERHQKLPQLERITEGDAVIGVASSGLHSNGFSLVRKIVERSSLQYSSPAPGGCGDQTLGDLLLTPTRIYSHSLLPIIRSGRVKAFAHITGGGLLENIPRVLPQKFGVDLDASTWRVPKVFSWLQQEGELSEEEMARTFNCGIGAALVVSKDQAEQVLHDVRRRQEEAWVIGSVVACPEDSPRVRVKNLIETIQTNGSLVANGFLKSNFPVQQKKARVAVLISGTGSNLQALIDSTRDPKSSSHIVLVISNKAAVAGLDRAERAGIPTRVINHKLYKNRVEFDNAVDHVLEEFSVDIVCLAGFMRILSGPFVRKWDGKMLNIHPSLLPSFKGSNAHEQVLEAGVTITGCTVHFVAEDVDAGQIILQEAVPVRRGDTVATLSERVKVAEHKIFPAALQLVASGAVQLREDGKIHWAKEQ

[10] = biological target: T1, Reduced folate transporter (Homo sapiens); test: Inhibition of human RFC-mediated [3H]MTX transport in Chinese hamster PC43-10 cells at 10 uM; type: cell-based
KB [11] = test: cells; details: Homo sapiens, read-out: INH
cells [12] = details: Cricetulus griseus, RT16
[13] = biological target: T3, Trifunctional purine biosynthetic protein adenosine-3 (Homo sapiens, UniProt P22102)
T3 sequence (P22102 whole entry): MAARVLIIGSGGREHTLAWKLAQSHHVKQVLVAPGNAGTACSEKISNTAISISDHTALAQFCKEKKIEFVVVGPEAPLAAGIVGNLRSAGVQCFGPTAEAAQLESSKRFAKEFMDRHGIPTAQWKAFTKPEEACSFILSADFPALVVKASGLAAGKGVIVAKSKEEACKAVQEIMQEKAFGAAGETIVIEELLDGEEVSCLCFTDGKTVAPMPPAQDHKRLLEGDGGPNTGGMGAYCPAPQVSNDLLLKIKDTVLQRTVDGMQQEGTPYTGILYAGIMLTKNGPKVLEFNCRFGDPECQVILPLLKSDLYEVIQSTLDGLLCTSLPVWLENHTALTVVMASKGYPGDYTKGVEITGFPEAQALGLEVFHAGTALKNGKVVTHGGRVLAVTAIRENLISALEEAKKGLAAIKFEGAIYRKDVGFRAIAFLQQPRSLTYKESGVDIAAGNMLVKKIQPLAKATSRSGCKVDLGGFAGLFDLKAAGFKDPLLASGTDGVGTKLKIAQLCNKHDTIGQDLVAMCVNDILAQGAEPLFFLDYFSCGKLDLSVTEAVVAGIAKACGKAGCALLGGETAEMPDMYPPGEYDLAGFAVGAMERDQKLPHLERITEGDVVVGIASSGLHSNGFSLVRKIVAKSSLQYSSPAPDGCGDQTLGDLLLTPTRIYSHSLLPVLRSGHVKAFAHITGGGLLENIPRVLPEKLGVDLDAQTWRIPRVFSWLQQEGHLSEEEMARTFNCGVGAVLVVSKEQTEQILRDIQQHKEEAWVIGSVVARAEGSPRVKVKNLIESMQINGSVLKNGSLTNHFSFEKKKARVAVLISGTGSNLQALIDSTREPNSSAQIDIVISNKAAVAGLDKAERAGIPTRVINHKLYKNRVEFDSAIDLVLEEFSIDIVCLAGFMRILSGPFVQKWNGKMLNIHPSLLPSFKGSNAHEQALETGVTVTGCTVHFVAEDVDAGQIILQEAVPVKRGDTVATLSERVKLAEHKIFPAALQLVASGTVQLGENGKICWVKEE

cells [14] = details: Cricetulus griseus, D4
KB [15] = test: cells; details: Homo sapiens
IGROV-1 [16] = test: Antiproliferative activity against human RFC and FRalpha expressing human IGROV1 cells

Chain of Folate receptor alpha (Homo sapiens) (P15328 25-234 limits assumed): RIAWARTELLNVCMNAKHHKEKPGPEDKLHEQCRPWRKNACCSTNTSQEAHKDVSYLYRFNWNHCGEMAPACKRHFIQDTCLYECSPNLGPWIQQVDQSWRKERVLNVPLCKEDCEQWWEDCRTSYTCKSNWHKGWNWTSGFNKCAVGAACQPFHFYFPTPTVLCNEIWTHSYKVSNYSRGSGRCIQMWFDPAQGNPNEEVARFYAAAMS
Chain of Folate receptor beta (Homo sapiens) (P14207 17-230 limits assumed): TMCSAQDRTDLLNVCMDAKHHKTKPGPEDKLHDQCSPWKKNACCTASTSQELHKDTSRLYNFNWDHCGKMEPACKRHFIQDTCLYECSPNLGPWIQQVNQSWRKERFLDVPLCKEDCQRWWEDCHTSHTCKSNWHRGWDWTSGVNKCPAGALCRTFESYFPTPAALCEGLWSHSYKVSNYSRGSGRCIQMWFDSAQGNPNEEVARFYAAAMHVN

| SMILES | IC50 [1] [µM] | Activity [2] | inhibition [3] [%] | IC50 (R2) [µM] | Activity [4] | IC50 (KB [5]) [µM] | IC50 [6] [µM] | IC50 [7] [µM] | IC50 (IGROV-1 [8]) [µM] | IC50 [9] [µM] | inhibition [10] [%] | further results |
| --- | --- | --- | --- | --- | --- | --- | --- | --- | --- | --- | --- | --- |
| Nc1nc2[nH]c(CCCc3ccc(C(=O)N[C@@H](CCC(=O)O)C(=O)O)cc3)cc2c(=O)[nH]1 | > 1 | Active | < 20 | 0.448 | Active | > 1 | > 1 | 0.304 | > 1 | 2.44 | – | – |
| Nc1nc(=O)c2c([nH]1)NCC(CNc1ccc(C(=O)N[C@@H](CCC(=O)O)C(=O)O)cc1)N2C=O (stereo partly specified) | – | – | – | – | – | – | – | – | – | – | 60 | – |
| Nc1nc2[nH]cc(CCc3ccc(C(=O)N[C@@H](CCC(=O)O)C(=O)O)cc3)c2c(=O)[nH]1 [PEMETREXED] | – | – | – | – | – | – | – | – | 0.2 | – | 60 | – |
| Nc1nc2[nH]c(CCCCc3ccc(C(=O)N[C@@H](CCC(=O)O)C(=O)O)cc3)cc2c(=O)[nH]1 | – | Active | < 20 | > 1 | Active | > 1 | > 1 | > 1 | > 1 | 0.15 | – | inhibition at 1 µM (KB [11]): > 97% |
| Nc1nc2[nH]c(Cc3ccc(C(=O)N[C@@H](CCC(=O)O)C(=O)O)cc3)cc2c(=O)[nH]1 | > 1 | – | < 20 | > 1 | – | > 1 | > 1 | > 1 | > 1 | > 20 | – | IC50 (cells [12]): > 1 µM; IC50 [13]: > 1 µM; IC50 (cells [14]): > 1 µM; IC50 (KB [15]): > 1 µM; IC50 (IGROV-1 [16]): > 1 µM |
| Nc1nc2[nH]c(CCCCCc3ccc(C(=O)N[C@@H](CCC(=O)O)C(=O)O)cc3)cc2c(=O)[nH]1 | > 1 | Active | < 20 | > 1 | Active | > 1 | > 1 | > 1 | > 1 | 2.26 | – | IC50 [13]: 0.0072 µM |
| Nc1nc2[nH]c(CCCCCCc3ccc(C(=O)N[C@@H](CCC(=O)O)C(=O)O)cc3)cc2c(=O)[nH]1 | > 1 | Active | < 20 | > 1 | Active | > 1 | > 1 | > 1 | > 1 | 2.51 | – | IC50 (cells [12]): 0.162 µM; IC50 [13]: 0.0086 µM; IC50 (cells [14]): 0.198 µM; IC50 (IGROV-1 [16]): 0.309 µM |
| Cc1nc(=O)c2cc(CN(C)c3ccc(C(=O)N[C@@H](CCC(=O)O)C(=O)O)s3)ccc2[nH]1 [RALTITREXED] | – | – | – | – | – | – | – | – | – | – | – | inhibition at 1 µM (KB [11]): > 99% |
| COc1cc(NCc2ccc3nc(N)nc(N)c3c2C)cc(OC)c1OC [TRIMETREXATE] | 0.0061 | – | – | – | – | – | – | – | 0.0086 | – | – | – |
| CN(Cc1cnc2nc(N)nc(N)c2n1)c1ccc(C(=O)N[C@@H](CCC(=O)O)C(=O)O)cc1 [METHOTREXATE] | – | – | – | – | – | – | – | – | – | – | 60 | – |
| Nc1nc2c(c(=O)[nH]1)C[C@@H](CCc1ccc(C(=O)N[C@@H](CCC(=O)O)C(=O)O)cc1)CN2 [LOMETREXOL] | 0.275 | – | – | – | – | – | 0.188 | – | – | – | 60 | – |
| Nc1nc2ccc3ccc(CNc4ccc5c(c4)CN([C@@H](CCC(=O)O)C(=O)O)C5=O)cc3c2c(=O)[nH]1 | – | – | – | – | – | 0.032 | > 1 | – | – | – | – | IC50 (KB [15]): 0.0058 µM |
